Measured values published in ChEMBL document CHEMBL1944515 (J Med Chem, 2012).
Active and inactive are the calls of the source. No cut-off for these calls is given here.

Legend:
HeLa [1] = experiment: Cytotoxicity against human HeLa cells after 72 hrs by MTT assay; assay type: functional, cell-based
HT-29 = experiment: Cytotoxicity against human HT-29 cells after 72 hrs by MTT assay; assay type: functional, cell-based; settings: HT-29, 72 h
[2] = Inhibition of bovine tubulin polymerisation after 20 mins by turbidimetric analysis; set-up: species or system Bos taurus
Method in brief: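 Bovine brain tubulin at 10 μM was preincubated with varying compound concentrations in glutamate buffer at 30 °C, cooled to 0 °C, and 0.4 mM GTP added. Samples were warmed to 30 °C and assembly followed by turbidity at 350 nm.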

HL-60 = experiment: Cytotoxicity against human HL60 cells after 72 hrs by MTT assay; assay type: functional, cell-based; settings: HL-60, 72 h
MCF7 = experiment: Cytotoxicity against human MCF7 cells after 72 hrs by MTT assay; assay type: functional, cell-based; settings: MCF7, 72 h
A549 [3] = experiment: Cytotoxicity against human A549 cells after 72 hrs by MTT assay; assay type: functional, cell-based; settings: A549, 72 h
Jurkat = experiment: Cytotoxicity against human Jurkat cells after 72 hrs by MTT assay; assay type: functional, cell-based
Method in brief: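 8 × 10^3 cells/well were preincubated 18 h at 37 °C, 5% CO2, then given graded concentrations for 72 h, with final DMSO not above 0.25%. Viability was read by MTT. […] Mean ± SE from at least three experiments.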

Bos taurus = species: Bos taurus; experiment: Displacement of [3H]colchicine from bovine tubulin at 5 uM by DEAE-cellulose filter method
Method in brief: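 Inhibition of [3H]colchicine binding was measured in mixtures of 1 μM tubulin, 5 μM [3H]colchicine and 5 μM test compound. Results are percent inhibition of binding.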

[4] = Inhibition of tubulin polymerization
Method in brief: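 Bovine brain tubulin at 10 μM in glutamate buffer was preincubated with compound at varying concentrations at 30 °C, then cooled to 0 °C. GTP was added to 0.4 mM and the mixture rewarmed to 30 °C. Assembly was followed by turbidity at 350 nm.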

HeLa [5] = experiment: Induction of mitochondrial depolarization in human HeLa cells at 50 to 100 nM by JC1-based fluorescent staining; assay type: functional, cell-based; settings: TDE = time-dependent effect
Method in brief: (§1)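 Mitochondrial membrane potential in HeLa cells after 24 or 48 h incubation, measured with the JC-1 dye by flow cytometry. Aggregates read as red (590 nm) and monomers as 530 nm; output is the percentage of depolarized cells. Mean ± SEM of three independent experiments.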

HeLa [6] = experiment: Induction of mitochondrial depolarization in human HeLa cells after 24 to 48 hrs by JC1-based fluorescent staining; assay type: functional, cell-based; method in brief: as §1
HeLa [7] = experiment: Induction of apoptosis in human HeLa cells assessed as increase in annexin-V positive apoptotic cells after 24 to 48 hrs by FITC conjugated annexin-V/PI staining-based flow cytometry; assay type: functional, cell-based
Method in brief: (§2)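 Flow cytometry of HeLa cells after 24 or 48 h exposure, double-stained with annexin-V-FITC and propidium iodide. Excitation at 488 nm, emission at 525 nm (FITC) and 585 nm (PI). Quadrants scored as live, early apoptotic, late apoptotic or necrotic cells.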

HeLa [8] = experiment: Induction of cell cycle arrest in human HeLa cells assessed as decrease in S phase cells at 15 to 250 nM after 24 hrs by flow cytometry; assay type: functional, cell-based
Method in brief: (§3)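 5 × 10^5 exponentially growing HeLa cells were treated with 15–250 nM for 24 h, fixed in ice-cold 70% ethanol, then treated with lysis buffer containing RNase A and 0.1% Triton X-100. PI staining of DNA content, read by flow cytometry. Mean ± SEM of three independent experiments.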

A549 [9] = experiment: Resistance ratio of IC50 for human A549-T12 cells to IC50 for human A549 cells; assay type: functional
LoVo [10] = experiment: Resistance ratio of IC50 for human doxorubicin-resistant LoVo cells to human LoVo cells; assay type: functional
[11] = Cytotoxicity against human A549-T12 cells after 72 hrs by MTT assay; assay type: functional, cell-based; settings: A549, 72 h
Method in brief: (§4)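 Cells seeded at 8 × 10^3 per well and left 18 h at 37 °C, 5% CO2, then given fresh medium with compound at a range of concentrations for 72 h; DMSO at most 0.25% final. Viability read by MTT relative to 0.25% DMSO-treated cells. […] LoVoDoxo kept in Ham's F12 with 0.1 μg/mL doxorubicin; A549-T12 kept in DMEM with 12 nM paclitaxel.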

HeLa [12] = experiment: Induction of cell cycle arrest in human HeLa cells assessed as decrease in G1 phase cells at 15 to 250 nM after 24 hrs by flow cytometry; assay type: functional, cell-based; method in brief: as §3
HeLa [13] = experiment: Induction of cell cycle arrest in human HeLa cells assessed as G2/M phase cells at 60 nM after 24 hrs by flow cytometry; assay type: functional
Method in brief: (§5)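 Exponentially growing HeLa cells (5 × 10^5) were treated 24 h at 15–250 nM. Cells were fixed in ice-cold 70% ethanol, lysed with RNase A/0.1% Triton X-100 buffer and stained with propidium iodide. DNA content was measured by flow cytometry to score G2/M fraction. Mean ± SEM of three independent experiments.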

HeLa [14] = experiment: Induction of ROS production in human HeLa cells at 50 to 100 nM after 24 to 48 hrs by H2-DCFDA staining-based flow cytometry; assay type: functional, cell-based
Method in brief: (§6)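 HeLa cells were exposed for 24 or 48 h, then stained with hydroethidine or H2-DCFDA for ROS and read by flow cytometry. DMSO ≤0.25%. Mean ± SEM of three independent experiments.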

[15] = Cytotoxicity against human CEM/VBL100 cells after 72 hrs by MTT assay; assay type: functional, cell-based; settings: CEM/VBL100, 72 h; method in brief: as §4
HeLa [16] = experiment: Induction of apoptosis in human HeLa cells assessed as increase in annexin-V positive apoptotic cells at 50 to 100 nM by FITC conjugated annexin-V/PI staining-based flow cytometry; assay type: functional, cell-based; settings: TDE = time-dependent effect; method in brief: as §2
HeLa [17] = experiment: Induction of cell cycle arrest in human HeLa cells assessed as increase in G2/M phase cells at 30 nM after 24 hrs by flow cytometry; assay type: functional, cell-based; method in brief: as §3
HeLa [18] = experiment: Induction of cell cycle arrest in human HeLa cells assessed as increase in G2/M phase cells after 24 hrs by flow cytometry; assay type: functional, cell-based; method in brief: as §3
CCRF-CEM [19] = experiment: Cytotoxicity against human CEM cells after 72 hrs by MTT assay; assay type: functional, cell-based; method in brief: as §4
LoVo [20] = experiment: Cytotoxicity against human doxorubicin-resistant LoVo cells after 72 hrs by MTT assay; assay type: functional, cell-based; method in brief: as §4
LoVo [21] = experiment: Cytotoxicity against human LoVo cells after 72 hrs by MTT assay; assay type: functional, cell-based; method in brief: as §4
HeLa [22] = experiment: Induction of ROS production in human HeLa cells at 50 to 100 nM after 24 to 48 hrs by HE staining-based flow cytometry; assay type: functional, cell-based; method in brief: as §6
CCRF-CEM [23] = experiment: Resistance ratio of IC50 for human CEM/VBL100 cells to IC50 for human CEM cells; assay type: functional
HeLa [24] = experiment: Induction of cell cycle arrest in human HeLa cells assessed as increase in G2/M phase cells at 15 to 250 nM after 24 hrs by flow cytometry; assay type: functional, cell-based; method in brief: as §5

Row | Structure (SMILES) | IC50 (HeLa [1]) [nM] | IC50 (HT-29) [nM] | IC50 [2] [nM] | IC50 (HL-60) [nM] | IC50 (MCF7) [nM] | IC50 (A549 [3]) [nM] | IC50 (Jurkat) [nM] | inhibition (Bos taurus) [%] | also measured
1 | COc1ccc(-c2nnnn2-c2cc(OC)c(OC)c(OC)c2)cc1 | 2.6 | 4.6 | 2500 | 2.9 | 38.5 | 222 | 2.6 | 54 | 
2 | COc1ccc(-c2nnnn2-c2cc(OC)c(OC)c(OC)c2)cc1Cl | 2.3 | 35.9 | 3500 | 3.6 | 25.2 | 402 | 10 | 50 | 
3 | CCCOc1ccc(-c2nnnn2-c2cc(OC)c(OC)c(OC)c2)cc1 | 11.1 | 105 | 3100 | 43.3 | 66.2 | 495 | 47 | 46 | 
4 | CCCCOc1ccc(-c2nnnn2-c2cc(OC)c(OC)c(OC)c2)cc1 | > 10000 | > 10000 |  | > 10000 | > 10000 | > 10000 | > 10000 |  | 
5 | COc1ccc(-c2nnnn2-c2cc(OC)c(OC)c(OC)c2)cc1N |  |  |  |  |  |  |  |  | IC50 [4]: 2000 nM
6 | COc1ccc(-c2nnnn2-c2cc(OC)c(OC)c(OC)c2)cc1OC | 259 | 355 |  | 488 | 2720 | 3570 | 345 |  | 
7 | CCc1ccc(-c2nnnn2-c2cc(OC)c(OC)c(OC)c2)cc1 | 29 | 182 | 3700 | 53.1 | 12.6 | 3380 | 55.1 | 47 | 
8 | COc1cc(-c2nnnn2-c2cc(OC)c(OC)c(OC)c2)cc(OC)c1OC | > 10000 | > 10000 |  | > 10000 | > 10000 | > 10000 | > 10000 |  | 
9 | COc1cc(-n2nnnc2-c2ccccc2)cc(OC)c1OC | 4100 | > 10000 |  | 903 | > 10000 | > 10000 | 3.8 |  | 
10 | COc1ccc(-c2nnnn2-c2cc(OC)c(OC)c(OC)c2)cc1C | 2.1 | 5.6 | 2500 | 2 | 15.4 | 37.7 | 4.1 | 59 | 
11 | CCOc1ccc(-n2nnnc2-c2cc(OC)c(OC)c(OC)c2)cc1 | 0.3 | 3.1 | 2000 | 0.7 | 2.8 | 7.4 | 0.26 | 71 | Activity (HeLa [5]): tde; Activity (HeLa [6]): Dose-dependent effect; Activity (HeLa [7]): Dose-dependent effect; Activity (HeLa [8]): Active; Ratio IC50 (A549 [9]): 0.6; Ratio IC50 (LoVo [10]): 0.8; IC50 [11]: 4.2 nM; Activity (HeLa [12]): Active; Activity (HeLa [13]): >80%; Activity (HeLa [14]): Active; IC50 [15]: 0.5 nM; Activity (HeLa [16]): tde; Activity (HeLa [17]): Active; Activity (HeLa [18]): Dose-dependent effect; IC50 (CCRF-CEM [19]): 3.8 nM; IC50 (LoVo [20]): 96.9 nM; IC50 (LoVo [21]): 118 nM; Activity (HeLa [22]): Active; Ratio IC50 (CCRF-CEM [23]): 0.1
12 | COc1cc(-n2nnnc2-c2ccc(C)cc2)cc(OC)c1OC | 255 | 673 |  | 329 | 1780 | 3420 | 222 |  | 
13 | COc1ccc(-n2nnnc2-c2cc(OC)c(OC)c(OC)c2)cc1 | 952 | 265 | 2100 | 40.3 | 27.1 | > 10000 | 209 | 70 | 
14 | CCOc1ccc(-c2ncnn2-c2cc(OC)c(OC)c(OC)c2)cc1 |  |  | 760 |  |  |  |  | 86 | 
15 | CCOc1ccc(-c2nnnn2-c2cc(OC)c(OC)c(OC)c2)cc1Cl | 2.6 | 1.6 | 2000 | 0.8 | 1.8 | 28.8 | 0.23 | 58 | Ratio IC50 (A549 [9]): 1.1; Ratio IC50 (LoVo [10]): 1.3; IC50 [11]: 31.5 nM; IC50 [15]: 0.7 nM; Activity (HeLa [24]): Active; IC50 (CCRF-CEM [19]): 0.7 nM; IC50 (LoVo [20]): 15.7 nM; IC50 (LoVo [21]): 12.5 nM; Ratio IC50 (CCRF-CEM [23]): 1
16 | CCCCCOc1ccc(-c2nnnn2-c2cc(OC)c(OC)c(OC)c2)cc1 | 6400 | > 10000 |  | > 10000 | > 10000 | > 10000 | > 10000 |  | 
17 | COc1cc(-n2nnnc2-c2ccc(C(C)=O)cc2)cc(OC)c1OC | 648 | 6030 |  | 596 | > 10000 | > 10000 | 325 |  | 
18 | COc1cc(-n2nnnc2-c2cccs2)cc(OC)c1OC | > 10000 | > 10000 |  | > 10000 | > 10000 | > 10000 | > 10000 |  | 
19 | COc1ccc(-c2nnnn2-c2cc(OC)c(OC)c(OC)c2)cc1F | 2.8 | 2.7 | 2100 | 7.3 | 29.7 | 332 | 1.3 | 60 | 
